Screening results deposited in PubChem BioAssay by Broad Institute.
An excerpt weighted towards active compounds, which were near 2.9% of everything screened.
ERAP1 HTS inh: human ERAP1 aminopeptidase inhibitors, primary screen, biochemical, single point, plate reader; Endoplasmic reticulum aminopeptidase 1 (Homo sapiens), Q9NZ08; recombinant ERAP1, Leu-AMC fluorescence, 60 min; inhibition, % at 10.7 µM; hit rate 0.15% among 340,000; AID 652197, 2013;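 active means mean replicate inhibition of at least 30%, or all replicates individually reaching that 30% level; inactive means mean below 30% and not every replicate reaching it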
S100A4 inh HTS: inhibitors of S100A4-myosin IIA peptide binding, primary screen, biochemical, fluorescence polarization, TAMRA-MyoIIA peptide | Protein S100-A4 (Homo sapiens), P26447 | inhibition, % at 10.7 µM | hit rate 0.14% among 360,000 | AID 652163, 2013;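 active means mean inhibition of at least 70% across replicates, with every replicate also reaching that level; inconclusive means mean inhibition reaches 70% but some replicates fall short; inactive means mean inhibition below 70%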
Target sequence (P26447 whole entry, looked up): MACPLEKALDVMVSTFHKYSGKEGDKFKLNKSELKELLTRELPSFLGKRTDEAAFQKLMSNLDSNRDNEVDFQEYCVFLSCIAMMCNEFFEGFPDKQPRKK
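Material: S100A4 monomer protein / Buffer or medium: 50 mM HEPES pH 7.2, 10 mM CaCl2, 100 mM KCl / Times: 5 min incubation before reading / Benchmarks: neutral control DMSO, positive control TFP / Reagent: labelled myosin peptide probe, 5 nM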
CAL PDZ FP-1: CAL PDZ peptide-binding inhibitors, primary screen, biochemical, fluorescence polarization, Cer-tagged CAL PDZ, HTS. inhibition, % at 20 µM. purified CAL PDZ, TMR-peptide fluorescence polarization, 1 h. hit rate 0.02% among 330,000. AID 504414, 2011. Golgi-associated PDZ and coiled-coil motif-containing protein (Homo sapiens), Q9HD26;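 active means highest replicate inhibition of at least 40%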
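System: purified tagged CAL PDZ domain construct (CerCALP). Schedule: 1 h incubation at room temperature before polarization reading. Medium: 25 mM sodium phosphate pH 7.4, 150 mM NaCl, TCEP, IgG, Thesit. Read-out: percent inhibition from loss of millipolarization. Measured by: FP readout, S and P plane fluorescence. Probe or stimulus: fluorescent TMR peptide probe.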
CAL PDZ FP-2: untagged CAL PDZ binding inhibitors, primary screen, biochemical, fluorescence polarization, HTS | purified CAL PDZ, TMR-peptide fluorescence polarization, 1 h | inhibition, % at 24.9 µM | hit rate 0.92% among 300,000 | AID 602252, 2012;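 active means mean inhibition of at least 30% with at least half of replicates also reaching 30%; inconclusive means no clear call, values can overlap the other calls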
SIRT5 block: SIRT5 desuccinylase inhibitors, primary screen, biochemical, fluorescence imaging, single point, set 5; hit rate 1.1% among 330,000; inhibition, % at 15 µM; NAD-dependent protein deacylase sirtuin-5, mitochondrial (Homo sapiens), Q9NXA8; Purified SirT5, succinyl-peptide AMC, trypsin-coupled fluorescence; in the data active means inhibition above about 15%; inconclusive means no clear call, values can overlap the other calls
Target sequence (Q9NXA8 whole entry, looked up): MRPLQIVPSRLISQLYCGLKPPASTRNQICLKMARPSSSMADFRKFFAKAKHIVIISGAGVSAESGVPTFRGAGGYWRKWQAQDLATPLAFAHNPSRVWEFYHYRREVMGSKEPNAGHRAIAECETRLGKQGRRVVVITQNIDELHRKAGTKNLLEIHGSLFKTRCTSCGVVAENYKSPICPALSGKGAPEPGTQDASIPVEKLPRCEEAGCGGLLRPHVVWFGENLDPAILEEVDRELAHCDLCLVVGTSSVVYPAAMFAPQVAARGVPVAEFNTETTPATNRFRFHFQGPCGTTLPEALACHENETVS
DENV2 CPE rescue: inhibitors of DENV2 cytopathic effect, primary screen, cell-based, plate reader, single concentration | DENV2-infected cells, cytopathic effect rescue | CPE inhibition, % at 9.99 µM | hit rate 1.7% among 350,000; in the data active means CPE inhibition above about 20%, passing the limit was not always enough; inconclusive means no clear call, values can overlap the other calls; tested in BHK-21 cells
Numbers stand for hits; 0 = inactive; ? = inconclusive; - = no result given.

SMILES	ERAP1 HTS inh	S100A4 inh HTS	CAL PDZ FP-1	CAL PDZ FP-2	SIRT5 block	DENV2 CPE rescue
Oc1ccccc1/C=N/N1CCN(c2ccccn2)CC1	0	0	0	0	0	0
C[C@H](CO)N1C[C@H](C)[C@@H](CN(C)CC2CCCC2)Oc2cc(Br)ccc2S1(=O)=O	0	0	-	-	16	0
C[C@H]1CN([C@@H](C)CO)S(=O)(=O)c2ccc(C#Cc3cccc(F)c3)cc2O[C@@H]1CN(C)S(=O)(=O)c1ccccc1F	0	0	-	-	0	0
CCOC(=O)c1cnc2nc(C)nn2c1N	0	0	0	0	69	0
CC(=O)NC[C@@H]1[C@@H](c2ccc(-c3cccnc3)cc2)[C@H](CO)N1C(=O)C1CCC1	-	-	-	-	-	31
O=C(c1coc2ccc(O)c(CN3CCOCC3)c12)C1CC1	-	-	0	0	-	-
O=C(Cc1cccnc1)N1CC2(C1)[C@@H](c1ccccc1)[C@@H](CO)N2C(=O)C1CC1	0	0	-	-	0	0
CCOC(=O)/C=C1\SCC(=O)N1Cc1nnc(-c2ccccc2Br)o1	-	-	0	60	-	-
S=C(Nc1ccc(-c2nc3ccccc3[nH]2)cc1)Nc1cccnc1	0	0	0	43	0	0
C[C@@H]1CN([C@@H](C)CO)C(=O)c2cc(NC(=O)Cc3cn(C)c4ccccc34)ccc2O[C@@H]1CN(C)S(=O)(=O)c1cccs1	-	0	-	-	0	0
COCC(=O)N(C)C[C@@H]1Oc2cc(C#CCC(C)C)ccc2S(=O)(=O)N([C@@H](C)CO)C[C@H]1C	0	0	-	-	0	0
CCC(=O)N(C)C[C@H]1Oc2cc(-c3ccccc3)ccc2S(=O)(=O)N([C@@H](C)CO)C[C@H]1C	0	0	-	-	0	0
N#C[C@@H]1N[C@H](CO)[C@H]1c1ccccc1	0	0	-	-	0	38
C[C@@H]1CN([C@@H](C)CO)C(=O)c2cccc(NC(=O)c3cnccn3)c2O[C@@H]1CN(C)Cc1ccc(C(F)(F)F)cc1	0	0	-	-	0	22
O=C(O)/C=C/c1ccc([N+](=O)[O-])o1	0	0	0	0	0	0
COc1ccc(S(=O)(=O)Nc2ccc3c(c2)C(=O)N([C@@H](C)CO)C[C@H](C)[C@H](CN(C)Cc2ccncc2)OCCCC[C@H](C)O3)cc1	0	0	-	-	0	106
CCN1[C@@H]2c3ccc(-c4ccncc4)c(=O)n3C[C@@H]2[C@@H](CO)[C@@H]1C(=O)Nc1ccccc1	0	0	-	-	0	0
CNC[C@@H]1Oc2ncc(Br)cc2C(=O)N([C@H](C)CO)C[C@@H]1C	0	0	-	-	0	?
CO[C@H]1CN(C)C(=O)c2ccc(NC(=O)c3ccccc3F)cc2OC[C@@H](C)NC[C@H]1C	0	0	-	-	0	0
COc1ccccc1N1CN(S(=O)(=O)c2ccc(C)cc2)c2nc3ccccc3nc21	0	0	0	110	0	0
C[C@@H]1CN([C@@H](C)CO)C(=O)Cc2cc(NS(=O)(=O)c3ccc(Cl)cc3)ccc2O[C@H]1CN(C)Cc1ccc(Cl)c(Cl)c1	0	0	-	-	26	0
CN(C)S(=O)(=O)c1cccc(NC(=S)N2CCc3ccccc32)c1	0	0	0	0	0	-
O=C(O)c1cccc2c1C(=O)c1ccccc1-2	0	0	0	0	0	0
CCCn1nnc(NC(=O)c2ccc([N+](=O)[O-])cc2Cl)n1	0	0	0	0	0	0
CCCCN(C(=O)c1ccc(COc2ccccc2)o1)c1c(N)n(CC(C)C)c(=O)[nH]c1=O	0	0	0	0	0	?
SMILES	ERAP1 HTS inh	S100A4 inh HTS	CAL PDZ FP-1	CAL PDZ FP-2	SIRT5 block	DENV2 CPE rescue
COCCCN1C(=O)C(CC(=O)NC(c2ccccc2)c2ccccc2)CC(C(=O)N2CCOCC2)=C1C (centres undefined)	-	0	-	-	29.4	0
CN(C)C(=O)C[C@@H]1CC[C@H]2[C@@H](COc3ccc(NC(=O)C4CCCC4)cc3C(=O)N2C)O1	0	0	-	-	0	0
C[C@@H]1CCCCO[C@@H](CN(C)C)[C@H](C)CN([C@H](C)CO)C(=O)c2cc(NC(=O)Nc3ccc(F)cc3)ccc2O1	0	0	-	-	0	0
Cc1ccc(S(=O)(=O)Nc2ccc3c(c2)C(=O)N([C@@H](C)CO)C[C@H](C)[C@H](CN(C)C(=O)Nc2c(C)noc2C)OCCCC[C@H](C)O3)cc1	0	0	-	-	0	0
CC(=O)N(C)C[C@@H]1Oc2ncc(C#Cc3cccc(F)c3)cc2C(=O)N([C@H](C)CO)C[C@H]1C	0	0	-	-	21	0
CO[C@H]1CN(C)C(=O)c2cc(NC(=O)Cc3ccccc3)ccc2OC[C@@H](C)NC[C@@H]1C	-	0	-	-	0	0
C[C@@H]1CN([C@@H](C)CO)C(=O)Cc2cc(NC(=O)Cc3ccccc3)ccc2O[C@@H]1CN(C)Cc1ccc(Cl)c(Cl)c1	0	0	-	-	0	66
COc1ccccc1CN1[C@@H]2CN(C(=O)C3CC3)c3ccccc3[C@@H]2[C@@H]1CO	0	0	-	-	0	0
COc1cc(/C=N/Nc2nc(C)cc(C)n2)cc(OC)c1OC	0	0	0	75	0	0
CCN1CCN(C(=O)/C(C#N)=C/c2ccc(OC(F)F)cc2)CC1	0	0	0	-	17.9	-
COc1ccc(CN2C[C@H](C)[C@@H](OC)CN(C)C(=O)c3cc(NC(=O)c4nc5ccccc5s4)ccc3OC[C@@H]2C)cc1	0	0	-	-	-	31
Cc1ccc(S(=O)(=O)NCC(=O)OCC(=O)NCc2ccc(F)cc2)cc1	0	0	0	0	33.7	0
O=C(N[C@H]1CC[C@H](CCn2cc(C3CCCC3)nn2)O[C@@H]1CO)c1cccnc1	0	0	-	-	0	0
COc1ccc2c3c(n(C)c2c1)[C@@H](CO)N(Cc1ccccc1)CC31CCN(C(=O)c2ccccc2F)CC1	0	0	-	-	0	0
COc1n[nH]c(C(=O)NCc2ccccc2)c1[N+](=O)[O-]	0	0	0	0	0	0
